Assay results taken from ChEMBL document CHEMBL4831482 (Eur J Med Chem, 2021).
Converted amounts (≈) assume the structure as drawn. The source made the active and inactive calls. No cut-off for these calls is given here. Where a SMILES comes first, the peptide text is derived from it. The star is where a group is joined. Boc = CC(C)(C)OC(=O)*; NHBn = c1ccc(CN*)cc1

Experiments:
[1] = test system: Staphylococcus aureus; experiment: Antibacterial activity against methicillin-resistant Staphylococcus aureus ATCC 33591 assessed as inhibition of bacterial growth by CLSI method; format: functional, organism-based
[2] = test system: Klebsiella pneumoniae; experiment: Antibacterial activity against Klebsiella pneumoniae ATCC BAA1705 assessed as inhibition of bacterial growth by CLSI method; format: functional, organism-based
[3] = test system: Aspergillus fumigatus; experiment: Antifungal activity against Aspergillus fumigatus ATCC 1022 assessed as inhibition of fungal growth by CLSI method; format: functional, organism-based
[4] = test system: Candida albicans; experiment: Antifungal activity against Candida albicans ATCC 10231 assessed as inhibition of fungal growth by CLSI method; format: functional, organism-based
[5] = test system: Vero; experiment: Cytotoxicity against African green monkey Vero cells assessed as reduction in cell viability incubated for 48 hrs by Neutral red assay; format: cell-based; settings: chlorocebus sabaeus
In short: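 VERO monkey kidney cells seeded at 25,000 cells/well and incubated 24 h to confluency. Peptide added, then a further 48 h incubation. Viability read by neutral red uptake.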

[6] = test system: Pseudomonas aeruginosa; experiment: Antibacterial activity against Pseudomonas aeruginosa ATCC 27853 assessed as inhibition of bacterial growth by CLSI method; format: functional, organism-based
[7] = test system: Cryptococcus neoformans; experiment: Antifungal activity against Cryptococcus neoformans ATCC 90113 assessed as inhibition of fungal growth by CLSI method; format: functional, organism-based
[8] = test system: Enterococcus; experiment: Antibacterial activity against vancomycin resistant Enterococcus ATCC MP-1 assessed as inhibition of bacterial growth by CLSI method; format: functional, organism-based
[9] = test system: Escherichia coli; experiment: Antibacterial activity against Escherichia coli ATCC 35218 assessed as inhibition of bacterial growth by CLSI method; format: functional, organism-based

SMILES | MIC [7] [µg/mL] | IC50 [1] [µg/mL] | MIC [1] [µg/mL] | Activity [2] | Activity [3] | Activity [4] | Activity [5] [µg/mL] | IC50 [6] [µg/mL] | IC50 [7] [µg/mL] | IC50 [8] [µg/mL] | IC50 [9] [µg/mL] | MIC [8] [µg/mL] | MIC [9] [µg/mL] | MIC [6] [µg/mL]
Cc1ccc(-c2nc(C[C@H](NC(=O)OC(C)(C)C)C(=O)N[C@@H](Cc3c[nH]c4ccccc34)C(=O)N[C@@H](CCCNC(=N)N)C(=O)NCc3ccccc3)c[nH]2)cc1 | 5 (≈ 6.44 µM) | 17.5 (≈ 22.5 µM) | 20 (≈ 25.7 µM) | inactive | inactive | inactive | > 10 | > 20 | 4.34 (≈ 5.59 µM) | > 20 | > 20 | – | – | –
CCc1ccc(-c2nc(C[C@H](N)C(=O)N[C@@H](Cc3c[nH]c4ccccc34)C(=O)N[C@@H](CCCNC(=N)N)C(=O)NCc3ccccc3)c[nH]2)cc1.Cl.Cl | 10 | 18.4 | 20 | inactive | inactive | inactive | > 10 | > 20 | 2.26 | 13.5 | > 20 | 20 | – | –
CCc1ccc(-c2nc(C[C@H](N)C(=O)N[C@@H](Cc3c[nH]c4ccccc34)C(=O)N[C@@H](CCCNC(=N)N)C(=O)OC)c[nH]2)cc1.Cl.Cl | 2.5 | > 20 | – | inactive | inactive | inactive | > 10 | > 20 | 1.85 | > 20 | 17.4 | – | > 20 | –
COC(=O)[C@H](CCCNC(=N)N)NC(=O)[C@H](Cc1c[nH]c2ccccc12)NC(=O)[C@H](Cc1c[nH]c(-c2ccc(C)cc2)n1)NC(=O)OC(C)(C)C | > 20 | – | – | inactive | inactive | inactive | > 10 | – | 7.66 (≈ 10.9 µM) | – | – | – | – | –
CCc1ccc(-c2nc(C[C@H](NC(=O)OC(C)(C)C)C(=O)N[C@@H](Cc3c[nH]c4ccccc34)C(=O)N[C@@H](CCCNC(=N)N)C(=O)OC)c[nH]2)cc1 | > 20 | – | – | inactive | inactive | inactive | > 10 | – | 9.66 (≈ 13.5 µM) | – | – | – | – | –
CC(C)(C)OC(=O)N[C@@H](Cc1c[nH]cn1)C(=O)N[C@@H](Cc1c[nH]c2ccccc12)C(=O)N[C@@H](CCCNC(=N)N)C(=O)NCc1ccccc1 (Boc-His-Trp-Arg-NHBn) | – | – | – | inactive | inactive | inactive | > 10 | – | > 20 | – | – | – | – | –
CCc1ccc(-c2nc(C[C@H](NC(=O)OC(C)(C)C)C(=O)N[C@@H](Cc3c[nH]c4ccccc34)C(=O)N[C@@H](CCCNC(=N)N)C(=O)NCc3ccccc3)c[nH]2)cc1 | 2.5 (≈ 3.16 µM) | 8.93 (≈ 11.3 µM) | 20 (≈ 25.3 µM) | inactive | inactive | inactive | > 10 | > 20 | 1.5 (≈ 1.9 µM) | 14.9 (≈ 18.8 µM) | > 20 | > 20 | – | –
CCCCc1ccc(-c2nc(C[C@H](NC(=O)OC(C)(C)C)C(=O)N[C@@H](Cc3c[nH]c4ccccc34)C(=O)N[C@@H](CCCNC(=N)N)C(=O)OC)c[nH]2)cc1 | 2.5 (≈ 3.36 µM) | 9.29 (≈ 12.5 µM) | 10 (≈ 13.4 µM) | inactive | inactive | inactive | > 10 | > 20 | 1.99 (≈ 2.68 µM) | 7.82 (≈ 10.5 µM) | 17.9 (≈ 24 µM) | 20 (≈ 26.9 µM) | > 20 | –
COC(=O)[C@H](CCCNC(=N)N)NC(=O)[C@H](Cc1c[nH]c2ccccc12)NC(=O)[C@@H](N)Cc1c[nH]c(-c2ccc(-c3ccccc3)cc2)n1.Cl.Cl | 2.5 | 7.81 | 10 | inactive | inactive | inactive | > 10 | > 20 | 1.51 | 13.2 | > 20 | 20 | – | –
C[C@@H]1[C@H](O)[C@@H](C)/C=C/C=C/C=C/C=C/C=C/C=C/C=C/[C@H](O[C@@H]2O[C@H](C)[C@@H](O)[C@H](N)[C@@H]2O)C[C@@H]2O[C@](O)(C[C@@H](O)C[C@@H](O)[C@H](O)CC[C@@H](O)C[C@@H](O)CC(=O)O[C@H]1C)C[C@H](O)[C@H]2C(=O)O [AMPHOTERICIN B] | 1.25 (≈ 1.35 µM) | – | – | – | – | – | – | – | – | – | – | – | – | –
COC(=O)[C@H](CCCNC(=N)N)NC(=O)[C@H](Cc1c[nH]c2ccccc12)NC(=O)[C@H](Cc1c[nH]c(-c2ccc(-c3ccccc3)cc2)n1)NC(=O)OC(C)(C)C | > 20 | 16.3 (≈ 21.3 µM) | > 20 | inactive | inactive | inactive | > 10 | > 20 | 8.06 (≈ 10.6 µM) | – | > 20 | – | – | –
CCCCc1ccc(-c2nc(C[C@H](N)C(=O)N[C@@H](Cc3c[nH]c4ccccc34)C(=O)N[C@@H](CCCNC(=N)N)C(=O)NCc3ccccc3)c[nH]2)cc1.Cl.Cl | 5 | 4.46 | 10 | inactive | inactive | inactive | > 10 | 17.2 | 2.27 | 9.99 | 16.3 | 20 | > 20 | > 20
Cl.Cl.N=C(N)NCCC[C@H](NC(=O)[C@H](Cc1c[nH]c2ccccc12)NC(=O)[C@@H](N)Cc1c[nH]c(-c2ccc(-c3ccccc3)cc2)n1)C(=O)NCc1ccccc1 | 5 | 4.44 | 5 | inactive | inactive | inactive | > 10 | 18.7 | 1.17 | 8.33 | > 20 | 20 | – | > 20
CC(C)(C)OC(=O)N[C@@H](Cc1c[nH]c(-c2ccc(-c3ccccc3)cc2)n1)C(=O)N[C@@H](Cc1c[nH]c2ccccc12)C(=O)N[C@@H](CCCNC(=N)N)C(=O)NCc1ccccc1 | 2.5 (≈ 2.98 µM) | 4.56 (≈ 5.43 µM) | 10 (≈ 11.9 µM) | inactive | inactive | inactive | > 10 | 19.8 (≈ 23.6 µM) | 2.15 (≈ 2.56 µM) | 8.82 (≈ 10.5 µM) | > 20 | 10 (≈ 11.9 µM) | – | –

Continued, in another order:

MIC [7] [µg/mL] | SMILES | IC50 [1] [µg/mL] | MIC [1] [µg/mL] | Activity [2] | Activity [3] | Activity [4] | Activity [5] [µg/mL] | IC50 [6] [µg/mL] | IC50 [7] [µg/mL] | IC50 [8] [µg/mL] | IC50 [9] [µg/mL] | MIC [8] [µg/mL] | MIC [9] [µg/mL] | MIC [6] [µg/mL]
10 | COC(=O)[C@H](CCCNC(=N)N)NC(=O)[C@H](Cc1c[nH]c2ccccc12)NC(=O)[C@@H](N)Cc1c[nH]cn1.Cl.Cl (H-His-Trp-Arg-OMe) | – | – | inactive | inactive | inactive | > 10 | – | 2.41 | – | – | – | – | –
5 | Cc1ccc(-c2nc(C[C@H](N)C(=O)N[C@@H](Cc3c[nH]c4ccccc34)C(=O)N[C@@H](CCCNC(=N)N)C(=O)NCc3ccccc3)c[nH]2)cc1.Cl.Cl | – | – | inactive | inactive | inactive | > 10 | – | 3.36 | – | – | – | – | –
> 20 | COC(=O)[C@H](CCCNC(=N)N)NC(=O)[C@H](Cc1c[nH]c2ccccc12)NC(=O)[C@@H](N)Cc1c[nH]c(-c2ccccc2)n1.Cl.Cl | – | – | inactive | inactive | inactive | > 10 | – | 9.23 | – | – | – | – | –
> 20 | COC(=O)[C@H](CCCNC(=N)N)NC(=O)[C@H](Cc1c[nH]c2ccccc12)NC(=O)[C@@H](N)Cc1c[nH]c(-c2ccc(C)cc2)n1.Cl.Cl | – | – | inactive | inactive | inactive | > 10 | – | 8.98 | – | – | – | – | –
10 | Cl.Cl.N=C(N)NCCC[C@H](NC(=O)[C@H](Cc1c[nH]c2ccccc12)NC(=O)[C@@H](N)Cc1c[nH]cn1)C(=O)NCc1ccccc1 (H-His-Trp-Arg-NHBn) | – | – | inactive | inactive | inactive | > 10 | – | 4.92 | – | – | – | – | –
> 20 | COC(=O)[C@H](CCCNC(=N)N)NC(=O)[C@H](Cc1c[nH]c2ccccc12)NC(=O)[C@H](Cc1c[nH]c(-c2ccccc2)n1)NC(=O)OC(C)(C)C | – | – | inactive | inactive | inactive | > 10 | – | 8.85 (≈ 12.9 µM) | – | – | – | – | –
10 | Cl.Cl.N=C(N)NCCC[C@H](NC(=O)[C@H](Cc1c[nH]c2ccccc12)NC(=O)[C@@H](N)Cc1c[nH]c(-c2ccccc2)n1)C(=O)NCc1ccccc1 | – | – | inactive | inactive | inactive | > 10 | – | 5.31 | – | – | – | – | –
> 20 | CC(C)(C)OC(=O)N[C@@H](Cc1c[nH]c(-c2ccccc2)n1)C(=O)N[C@@H](Cc1c[nH]c2ccccc12)C(=O)N[C@@H](CCCNC(=N)N)C(=O)NCc1ccccc1 | – | – | inactive | inactive | inactive | > 10 | – | 7.93 (≈ 10.4 µM) | – | – | – | – | –
